In ChEMBL document CHEMBL2040821, “Design, synthesis, and biological evaluation of 1-[(2-benzyloxyl/alkoxyl)methyl]-5-halo-6-aryluracils as potent HIV-1 non-nucleoside reverse transcriptase inhibitors with an improved drug resistance profile” (J Med Chem, 2012):

How the values were obtained:
[1] = Selectivity index, ratio of CC50 for human MT4 cells to EC50 for NNRTI-resistant HIV1 A17 expressing reverse transcriptase K103N and Y181C mutant; type: toxicity, cell-based; conditions: read-out: Ratio CC50/EC50
Procedure, shortened: (§1)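 SI is CC₅₀ in MT4 cells over EC₅₀ for each strain. For CC₅₀, MT4 cells (5 × 10⁴/well) were exposed to graded compound concentrations for 3 days at 37 °C, then given CCK-8/XTT for 4 h at 37 °C and read at 450 nm absorbance. Assays were run in triplicate.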

[2] = system: Human immunodeficiency virus 1; test: Antiviral activity against NNRTI-resistant HIV1 A17 expressing reverse transcriptase K103N and Y181C mutant infected in human MT4 cells assessed as inhibition of viral p24 antigen production after 7 days by ELISA; type: functional, organism-based; conditions: Human immunodeficiency virus 1, A17, MT4, 168 h
Procedure, shortened: (§2)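 MT4 cells (4 × 10⁴/well) were infected with 200 TCID₅₀ of HIV-1 and incubated 2 h at 37 °C. Compounds were then added at serial dilutions. Each compound was run in triplicate, reported as mean SD.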

[3] = Selectivity index, ratio of CC50 for human MT4 cells to EC50 for HIV1 SF33; type: toxicity, cell-based; conditions: read-out: Ratio CC50/EC50; procedure, shortened: as §1
MT4 = test: Cytotoxicity against human MT4 cells after 3 days by XTT assay; type: cell-based; conditions: mt4, 72 h
Procedure, shortened: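 MT4 cells (5 × 10⁴/well) exposed to graded compound concentrations at 37 °C for 3 days. CCK-8 reagent then added, with a further 4 h at 37 °C for XTT formazan colour development. Absorbance read at 450 nm to give CC₅₀. Each compound run in triplicate.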

[4] = target: Human immunodeficiency virus type 1 reverse transcriptase (Human immunodeficiency virus 1, UniProt Q72547); test: Inhibition of HIV1 reverse transcriptase using poly(ra)/oligo(dT)15 homopolymer template as substrate after 1 hr
[5] = system: Human immunodeficiency virus 1; test: Ratio of nevirapine EC50 to compound EC50 for HIV1 SF33; type: functional
[6] = system: Human immunodeficiency virus 1; test: Antiviral activity against HIV1 SF33 infected in human MT4 cells assessed as inhibition of viral p24 antigen production after 7 days by ELISA; type: functional, organism-based; conditions: Human immunodeficiency virus 1, SF33, MT4, 168 h; procedure, shortened: as §2

Compound | selectivity ratio [1] | EC50 [2] [µM] | selectivity ratio [3] | CC50 (MT4) [µM] | IC50 [4] [µM] | Ratio EC50 [5] | EC50 [6] [µM]
Cc1cc(C)cc(Cc2c(I)c(=O)[nH]c(=O)n2COCc2ccccc2)c1 | 1080 | 0.091 | 38200 | 98.3 | 0.003 | 325 | 0.002
Cc1cc(C)cc(Cc2c(N(C)C)c(=O)[nH]c(=O)n2COCc2ccccc2)c1 | 25 | 2.2 | 5200 | 55.8 | 0.021 | 46 | 0.014
Cc1cc(C)cc(Cc2c(Br)c(N)nc(=O)n2COCc2ccccc2)c1 |  |  |  |  | 16.3 |  | 
O=c1[nH]c(=O)n(COCc2ccccc2)c(Cc2ccccc2)c1I | < 7 | > 10 | 1660 | 74.8 | 0.01 |  | 0.045
Cc1cc(C)cc(Cc2c(Br)c(=O)[nH]c(=O)n2COCc2ccccc2)c1 | 253 | 0.601 | 16900 | 152 | 0.043 |  | 0.009
Cc1ccnc2c1NC(=O)c1cccnc1N2C1CC1 [NEVIRAPINE] |  | > 10 |  | 325 |  |  | 0.068
O=c1[nH]c(=O)n(COCc2ccccc2)c(Cc2cc(F)cc(F)c2)c1I | 48 | 2.54 | 20200 | 121 | 0.015 | 46 | 0.006
O=c1[nH]c(=O)n(COCc2ccccc2)c(Cc2ccccc2)c1Br | < 6.7 | > 10 | 39 | 67.4 | 1.52 |  | 1.72
CN(C)c1c(Cc2ccccc2)n(COCc2ccccc2)c(=O)[nH]c1=O | < 9 | > 10 | 264 | 91.8 | 0.012 |  | 0.345
CCOCn1c(Cc2cc(C)cc(C)c2)c(Br)c(=O)[nH]c1=O |  |  |  |  | 0.21 |  | 
CCOCn1c(Cc2ccccc2)c(N(C)C)c(=O)[nH]c1=O | < 16.6 | > 10 | 270 | 166 | 0.162 |  | 0.614
CC(C)c1c(Cc2ccccc2)n(COCc2ccccc2)c(=O)[nH]c1=O | < 6.6 | > 10 | 3840 | 84.6 | 0.02 |  | 0.022
CCOCn1c(Cc2cc(C)cc(C)c2)c(N(C)C)c(=O)[nH]c1=O |  |  |  |  | 0.039 |  | 
Cc1cc(C)cc(Cc2c(I)c(N)nc(=O)n2COCc2ccccc2)c1 |  |  |  |  | 7.22 |  | 
CCOCn1c(Cc2ccccc2)c(Br)c(=O)[nH]c1=O | < 15.5 | > 10 | 75 | 155 | 1.82 |  | 2.07
CCOCn1c(Cc2ccccc2)c(I)c(=O)[nH]c1=O |  |  |  |  | 0.114 |  | 
CCOCn1c(Cc2cc(F)cc(F)c2)c(I)c(=O)[nH]c1=O | < 30 | > 10 | 559 | 300 | 11.8 |  | 0.537
CCOCn1c(Cc2cc(C)cc(C)c2)c(I)c(=O)[nH]c1=O | 222 | 0.637 | 23700 | 142 | 0.11 |  | 0.006
